Measured values collected from several papers.
≈ marks a conversion by molar mass, not a printed value.
Effect on: microbial growth

C[C@@H](O)[C@H]1C(=O)N2C(C(=O)O)=C(SCCN=CN)C[C@H]12  MIC (Enterobacter cloacae; broth dilution; ATCC13047): 2 µg/mL (≈ 6.68 µM)
Cc1ccc2[nH]nc(-c3nnc(Nc4cc(Cl)cc(Br)c4)s3)c2c1  MIC (Serratia marcescens; ATCC8100): 250 µg/mL (≈ 595 µM)
Nc1nn2c(-c3ccco3)cc(-c3ccc(OCc4ccccc4)cc3)nc2c1N=Nc1ccc(F)cc1  MIC (Enterobacter cloacae; ATCC23355): 15.6 µg/mL (≈ 30.9 µM)
Cc1ccc2[nH]nc(-c3nnc(Nc4ccc(Cl)c(Cl)c4)s3)c2c1  MIC (Serratia marcescens; ATCC8100): 110 µg/mL (≈ 292 µM)
COc1ccc(N=Nc2c(N)nn3c(-c4ccco4)cc(-c4ccc(OCc5ccccc5)cc4)nc23)cc1  MIC (Enterobacter cloacae; ATCC23355): 7.81 µg/mL (≈ 15.1 µM)
CN(C)[C@@H]1C(O)=C(C(N)=O)C(=O)[C@@]2(O)C(O)=C3C(=O)c4c(O)cccc4[C@@](C)(O)[C@H]3C[C@@H]12  MIC (Enterobacter cloacae; broth dilution; ATCC13047): 2 µg/mL (≈ 4.5 µM)
Cc1ccc2[nH]nc(-c3nnc(Nc4ccc(F)cc4Cl)s3)c2c1  MIC (Serratia marcescens; ATCC8100): 85.2 µg/mL (≈ 237 µM)
CCCCCCC#Cc1cncc(-c2nnc(SCc3cc([N+](=O)[O-])cc([N+](=O)[O-])c3)n2CCCN)c1  MIC (Enterobacter cloacae; broth dilution; DSM30054): > 64 µg/mL
Cc1ccc(N=Nc2c(N)nn3c(-c4ccc(Cl)cc4Cl)cc(-c4ccc(OCc5ccccc5)cc4)nc23)cc1  MIC (Enterobacter cloacae; ATCC23355): 31.3 µg/mL (≈ 54 µM)
Cc1ccc2[nH]nc(-c3nnc(Nc4ccc(F)cc4)s3)c2c1  MIC (Serratia marcescens; ATCC8100): 56.9 µg/mL (≈ 175 µM)
CCCCCCC#Cc1cncc(-c2nnc(SCc3cc([N+](=O)[O-])cc([N+](=O)[O-])c3)n2C2CCNCC2)c1  MIC (Enterobacter cloacae; broth dilution; DSM30054): > 64 µg/mL
Cc1ccc(-c2cc(-c3ccc(OCc4ccccc4)cc3)nc3c(N=Nc4ccc(F)cc4)c(N)nn23)cc1  MIC (Enterobacter cloacae; ATCC23355): 31.3 µg/mL (≈ 59.2 µM)
CCCCCCC#Cc1cncc(-c2nnc(SCc3ccc(Cl)cc3)n2CCCN)c1  MIC (Enterobacter cloacae; broth dilution; DSM30054): > 64 µg/mL
Cc1ccc2[nH]nc(-c3nnc(Nc4ccc(Cl)c(Br)c4)s3)c2c1  MIC (Serratia marcescens; ATCC8100): 270 µg/mL (≈ 641 µM)
CC[C@H]1OC(=O)[C@H](C)[C@@H](O[C@H]2C[C@@](C)(OC)[C@@H](O)[C@H](C)O2)[C@H](C)[C@@H](O[C@@H]2O[C@H](C)C[C@H](N(C)C)[C@H]2O)[C@](C)(O)C[C@@H](C)CN(C)[C@H](C)[C@@H](O)[C@]1(C)O  MIC (Enterobacter cloacae; broth dilution; ATCC13047): 4 µg/mL (≈ 5.34 µM)
CCCCCCC#Cc1cncc(-c2nnc(SCc3ccc([N+](=O)[O-])cc3)n2CCCN)c1  MIC (Enterobacter cloacae; broth dilution; DSM30054): > 64 µg/mL
